Data on 97 molecules can be found in ChEMBL document CHEMBL4513216, “Probing the Open Global Health Chemical Diversity Library for Multistage-Active Starting Points for Next-Generation Antimalarials” (ACS Infect Dis, 2020).

The nature of this data set: Toxicity liver stage against HepG2, at 10uM. It is filed as cell-based. Set-up: test concentration 10 uM, cell line HepG2-A16-CD81EGFP. The note with it: human, HepG2-A16-CD81EGFP cells; read-out: INHIBITION
The gist of the method:
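Uninfected HepG2-A16-CD81EGFP cells, 3 × 10^3 per well, 1536-well, plated on prespotted compound at 10 μM final, parasite-free screening media added to match infected plates; puromycin 10 μM positive, DMSO 0.5% negative; run in parallel with 48 h PbLuc assay at 37 °C, 5% CO2; viability by CellTiter-Glo luminescence, normalized to controls.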
In the case of `CC(=O)N1C[C@@H](F)[C@@H](OCc2nc3ccc(C#N)cc3[nH]2)C1`, the cytotoxicity at 10 µM is -0.302%.
Turning to `COc1cccc(CN2CCCCCC2c2sccc2C)c1O` (configuration not stated), the cytotoxicity at 10 µM was 7.18%.
For `CC(C)C(=O)N1CCC(C2C(=O)Nc3ccccc32)CC1` (configuration not stated) the value was -1.54%.
Turning to `CCN1C(=O)CCCC12CCCN(C(=O)c1occc1C)C2` (configuration not stated), the cytotoxicity at 10 µM was 2.88%.
With `N#Cc1cccc(N2CCOCC3(CCCN(C(=O)NC4CC4)C3)C2)c1` (configuration not stated) the figure was 14.1%.
For `COc1ccccc1-c1ccnc2nc(N3CCCCC3)[nH]c(=O)c12` the value was 7.36%; for `Cn1nc(C(=O)NCc2cccs2)c2c1CCS(=O)(=O)C2`, -0.328%.
With `CCOc1ccc(N2CCCN=C2NC(=O)c2cccc(Cl)c2)cc1` the figure was -10.1%.
Regarding `O=C(Cn1cccn1)N1CCC(c2nnc(-c3ccsc3)o2)CC1`, the cytotoxicity at 10 µM stood at 6.88%.
With `CN1CCc2nc(C3CCCN(S(=O)(=O)N4CCCC4)C3)ncc2C1` (configuration not stated) the figure was 2.4%; with `Cc1cncc(C2CCN(Cc3ccncc3)CC2)n1`, -3.08%.
With `CC(=O)N1CCN(c2cc(C)ncn2)CC(CO)C1` (configuration not stated) the figure was 2.94%; with `CC(=O)Nc1nc(C2CCN(C(C)C)CC2)cs1`, -3.3%.
For `Cc1ccc(C(=O)N2CCC[C@@H]2Cn2nnc3c(O)nc(C)nc32)cc1` the value was -10.3%.
As for `Cc1cc(-c2cc(F)ccc2C(=O)O)nc(C2CCCN(C)C2)n1` (configuration not stated), the cytotoxicity at 10 µM is -11.4%.
With `Cc1cccc(CN2CCC(c3nnc(-c4scnc4C)o3)CC2)c1` the figure was -3.8%; with `CC(C)NC(=O)N1CCn2c(nnc2C2CCCN2)C1` (configuration not stated), -1.32%; with `CS(=O)(=O)N1CC2(CCCN2Cc2ccc(Cl)cc2)Cc2ccccc21` (configuration not stated), 17%.
For `COCC(=O)N1CCN(C(C)C(=O)NC(C)C)CC1` (configuration not stated) the value was 1.06%; for `O=C(NCCCC(=O)N1Cc2ccccc2C1)NCc1ccsc1`, -15%.
With `CCN(CC)S(=O)(=O)c1ccc(OC)c(NC(=O)CSC)c1`, the cytotoxicity at 10 µM was -10%.
With `CCCN1CCCC1c1nc(Cc2ccc(F)cc2)no1` (configuration not stated) the figure was -2.74%.
With `Cc1nc(-c2ccco2)ccc1C(=O)NCCN1CCN(C)CC1` the figure was 3.88%; with `CN(C)CC1CN(Cc2cc(Cl)cc3cccnc23)CCO1` (configuration not stated), 5.26%; with `Cc1nc(CNC(=O)N2CCCC(c3ncc[nH]3)C2)sc1C` (configuration not stated), -0.331%.
For `Cc1cc(C)c(CNC(=O)NCc2nnc3n2CCC3)c(=O)[nH]1` the value was 22.1%; for `Cn1cc(C(O)CNC(=O)Nc2cc(F)ccc2-n2cccn2)cn1` (configuration not stated), 1.01%.
With `CSC(CNS(=O)(=O)c1cnn(C)c1)c1cccc(Cl)c1` (configuration not stated), the cytotoxicity at 10 µM turned out to be 4.63%.
For `Cc1ccc(-c2nc(CN3CCOC(c4ccccc4)C3)cs2)o1` (configuration not stated) the value was -8.11%; for `CN(CCCC#N)C1CCCN(Cc2noc(C3CC3)n2)C1` (configuration not stated), -14.5%.
For the molecule `CN1CCN(CCCNC(=O)c2cc(Cl)c3c(c2)OCO3)CC1`, the cytotoxicity at 10 µM is -16.7%.
With `CNc1nc2c(s1)C(=O)CN(C(=O)NCCc1ccccc1)C2` the figure was -7.38%; with `CC(C)[C@H](NS(C)(=O)=O)C(=O)NCc1cc(-c2ccco2)n[nH]1`, -9.13%; with `CC(C)SCCn1ccc2[nH]c(=O)c(C#N)cc2c1=O`, 3.18%.
For `O=C1OC2(CCN(C(=O)C3NCCc4[nH]cnc43)CC2)c2ccccc21` (configuration not stated) the value was -7.05%.
With `COc1cccc([C@H]2CN(C(=O)c3cc(C)on3)C[C@@H]2N)c1`, the cytotoxicity at 10 µM was found to be 3.14%.
For `Cc1nn(CCN2CCSCC2)cc1CNCc1ccccn1` the value was 2.28%.
For `CCOCc1nc2c(c(N(C)Cc3nonc3C)n1)CCNCC2` the value was 6.7%; for `N#Cc1cccc(N2CCCC(CO)(Cc3ccccc3F)C2)n1` (configuration not stated), 1.54%.
As for `CC(C)(CN1CCC(Cc2ccc(CO)cc2)C1)N1CCOCC1` (configuration not stated), the cytotoxicity at 10 µM is -2.71%.
For `CCc1c(C)nn(CCNC(=O)c2csc(C)n2)c1C` the value was -2.78%; for `CN(C)S(=O)(=O)N1CCOCC1CC(=O)NCCOc1ccccc1` (configuration not stated), 2.38%.
With `CCc1nnc(CN(CC)C(=O)C2CC(=O)N(Cc3cccnc3)C2)o1` (configuration not stated) the figure was 2.3%; with `Cc1cc(CC(C)NC(=O)c2cccc(CC3CCNCC3)c2)[nH]n1` (configuration not stated), 11.1%.
Take `Cc1c(Cn2ccnc2-c2cc(CN(C)C)cs2)cnn1C`: the cytotoxicity at 10 µM is -0.309%.
Regarding `COCCc1noc(CNC2CCSC2)n1` (configuration not stated), the cytotoxicity at 10 µM was -15%.
For `Nc1nccc(N2CCC(Cc3ccccc3Cl)(C(=O)O)CC2)n1` the value was -21.8%; for `OCCOCCN1CCCC1c1nc2cc(F)ccc2[nH]1` (configuration not stated), -17.5%.
With `Cc1nc(CCN(C)C(=O)C2COc3ccccc3C2)no1` (configuration not stated) the figure was -19.7%; with `CCCNC(=O)c1ccc(NC(=O)c2cccc(OCC)c2)cc1`, -10.5%.
For `Cc1csc(Nc2nccnc2C2CCCN2C(=O)C(C)C)n1` (configuration not stated) the value was 1.3%; for `CSc1ccc(C(=O)N2CCOCC2c2c(C)nn(C)c2C)o1` (configuration not stated), -2.12%; for `N#Cc1ccsc1NC(=O)CN1CCn2c(nnc2C2CC2)C1`, -14.5%.
Take `Clc1ccc(CN2CCCC2Cn2cncn2)c2ncccc12` (configuration not stated): the cytotoxicity at 10 µM was -9.66%.
For `Cc1[nH]ncc1C(=O)N1CCCC(c2ccn[nH]2)C1` (configuration not stated) the value was 0.23%.
Take `Cn1cnc2c1CCN(Cc1csc(-c3ccccc3)n1)C2`: the cytotoxicity at 10 µM was -1.04%.
For `CC(C(=O)N1CCN(Cc2ccc(C#N)cc2)CC1)n1ccnc1` (configuration not stated) the value was -9.71%.
With `CC(C(=O)NCc1ccnc(N2CCN(C)CC2)c1)S(C)(=O)=O` (configuration not stated) the figure was -13.9%; with `Cn1ccnc1CN1CCN(CCOc2cccc(C#N)c2)CC1`, -18%; with `CN(CC(=O)N1CCCCC1Cn1cccn1)Cc1ccccc1` (configuration not stated), -3.99%.
With `c1ncn(CC2CCCN2Cc2csc(C3CCCCC3)n2)n1` (configuration not stated) the figure was 1.77%.
Turning to `O=C1C(NS(=O)(=O)c2ccc(F)cc2)CCN1Cc1ccccc1` (configuration not stated), the cytotoxicity at 10 µM was -3.48%.
Take `CC(Cn1cccn1)NC(=O)NCc1ccnc(OC2CCCC2)c1` (configuration not stated): the cytotoxicity at 10 µM was -4.59%.
With `CCC(C)NC(=O)c1cc(Br)c2c(c1)OCCO2` (configuration not stated) the figure was -14.3%; with `O=C(CN1CCOC(CNc2cccnn2)C1)NCc1ccccn1` (configuration not stated), -0.945%; with `Cc1cnn(CC2CCCN2Cc2noc(-c3ccccc3)n2)c1` (configuration not stated), 0.441%.
With `COc1ccc(COCC(O)CNC(=O)c2cccc(OC)c2)cc1` (configuration not stated) the figure was -9.05%; with `CNC(=O)C1CCN(C(=O)NCCc2ccc(Cl)s2)CC1`, -12.3%.
On to `O=C(O)c1cc(S(=O)(=O)Nc2ccc(F)cc2Cl)cc2c1OCCO2`, for which the cytotoxicity at 10 µM is -8.12%.
For `CCc1cccc(N2CCC(NC(=O)c3ccncc3)CC2)c1` the value was -13.9%.
With `O=C(NCC(=O)N1CCCC(c2ccccc2)CC1)c1ccoc1` (configuration not stated) the figure was -4.31%; with `CCC(O)CN1CCN(C(=O)c2sccc2C(C)C)CC1` (configuration not stated), 6.89%.
With `NC(=O)c1csc(C(=O)N2CCCC(n3cccn3)C2)c1` (configuration not stated) the figure was -2.77%; with `NC(=O)c1ccc(C(=O)N2CCCC(n3ccnc3)C2)s1` (configuration not stated), -20.5%; with `Cc1noc(C)c1C(=O)NCC(c1ccc(F)cc1)N(C)C` (configuration not stated), -0.0707%.
For the molecule `COCCN1CCC(N(Cc2noc(C3CC3)n2)C(C)=O)C1` (configuration not stated), the cytotoxicity at 10 µM is -12.4%.
`Cc1cccc(-c2ccc(C(=O)NCCN(C)C3CC3)c(=O)[nH]2)c1`: the cytotoxicity at 10 µM is -6.81%.
With `Cc1ccccc1CC(=O)N(C)C1CCCC1` the figure was 6.33%.
For `COc1ccc(Br)c(C(=O)N2CCC(c3n[nH]c(C4CC4)n3)CC2)c1` the value was -1.44%.
Turning to `CCC1CN(CCNC(C)=O)CCN1CCOC` (configuration not stated), the cytotoxicity at 10 µM was -3.09%.
With `CCOc1cccc2c1OCC(C(=O)NS(=O)(=O)c1ccc(Cl)cc1)=C2` the figure was -11.1%; with `O=C(NCCOc1ccc2c(c1)OCO2)N1CCC1`, -6.24%.
For `CCc1cnc(CN2CCC(N(C)Cc3noc(C4CC4)n3)C2)o1` (configuration not stated) the value was -10.2%; for `CCn1cnnc1CNC(=O)N1CCN(Cc2ccccc2)CC1`, -1.3%.
For `COc1c(C2CCCN2C(=O)c2cccc(C(N)=O)c2)c(C)nn1C` (configuration not stated) the value was 0.192%.
Regarding `Cc1cc(CN2CCN(C(=O)c3sccc3C(C)C)CC2)no1`, the cytotoxicity at 10 µM was -0.962%.
For `COCCN1CCC2(CC1)CN(CCn1cccn1)C(=O)CO2` the value was 7.22%.
For `O=C(C1=CCCC1)N1CCC[C@]2(C[C@@H](Oc3ncccc3F)CO2)C1` the value was -15.5%.
As for `Cc1cccc(CN2C[C@@H]3CN(C(=O)c4ccco4)C[C@@H]3C2=O)n1`, the cytotoxicity at 10 µM is -0.42%.
For `CC(=O)N1CC(=O)N(c2cnn(C)c2)CC12CCN(Cc1ccsc1)C2` (configuration not stated) the value was -17.6%; for `Cc1c(F)cccc1S(=O)(=O)NC(C)(C)CN`, 0.926%; for `C[C@@H]1CN(Cc2ccoc2)C[C@]12CCN(CC(=O)N(C)C)C2=O`, 2.11%.
For `CN1CCC2(CCN(CC3CC3)CC2)C1=O` the value was 10.9%; for `CC(=O)N1[C@H](CN(C)C)C[C@@H]2CN(C(=O)c3cncc(C)c3)CC[C@@H]21`, 3.76%; for `CS(=O)(=O)N1CCO[C@@H]2CCN(Cc3ccncc3)CC[C@H]21`, 1.15%.
With `COc1cc(N2CCO[C@H]3[C@@H](Oc4cccnc4)CC[C@@H]32)ncn1` the figure was -3.33%.
As for `c1cnc(N2CCOCC3(CCCN(Cc4cc[nH]n4)C3)C2)nc1` (configuration not stated), the cytotoxicity at 10 µM stood at 3.35%.
